High-throughput results from PubChem BioAssay.
Most compounds without a hit are left out; they make up all but 27% or so of the library.
Cav32 inh – Cav3.2 calcium influx blockers – cell-based, Fluo-4 calcium fluorescence, FDSS, MLSMR library, primary screen | B-score at 10 µM | Cav3.2-expressing cells; active compounds read low | Voltage-dependent T-type calcium channel subunit alpha-1H (Homo sapiens), O95180 | hit rate 4% among 100,000;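 active = single-dose well whose peak fluorescence ratio is a statistical outlier from its plate by either plate-standardised score or position-corrected B-score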
CYP2C9 act – human CYP2C9 activators, primary screen, biochemical, luminescence | recombinant CYP2C9, luciferin-H conversion; active compounds read high; factor 1 = untreated enzyme, 0 = blocked | hit rate 1.4% among 96,000 | AID 1024, 2008 | activation factor at 5 µM;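 active = activation factor of 2 or more for CYP2C9 at a 5 µM dose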;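 note: 0 = sulfaphenazole-blocked wells and 1 = vehicle-only wells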
Target sequence (P11712 whole entry, looked up): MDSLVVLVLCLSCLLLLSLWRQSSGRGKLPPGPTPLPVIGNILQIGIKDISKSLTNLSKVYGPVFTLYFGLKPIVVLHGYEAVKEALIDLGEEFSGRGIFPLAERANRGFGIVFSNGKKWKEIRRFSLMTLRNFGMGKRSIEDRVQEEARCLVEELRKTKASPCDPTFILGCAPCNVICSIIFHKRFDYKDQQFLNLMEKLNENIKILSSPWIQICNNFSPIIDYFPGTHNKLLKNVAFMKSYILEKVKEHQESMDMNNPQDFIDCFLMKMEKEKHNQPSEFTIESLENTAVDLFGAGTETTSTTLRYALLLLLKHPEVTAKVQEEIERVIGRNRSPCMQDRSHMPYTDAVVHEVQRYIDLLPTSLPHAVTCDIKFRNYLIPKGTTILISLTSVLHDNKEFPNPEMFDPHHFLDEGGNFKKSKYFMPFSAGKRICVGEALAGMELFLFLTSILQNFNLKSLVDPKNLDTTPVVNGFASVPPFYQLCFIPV
CYP2C19 inhib – blockers of cytochrome P450 2C19 activity – biochemical, luminescence, ADME assay, primary screen; P33261; inhibition, % at 5 µM; CYP2C19 Supersomes, luciferin-H EGE luminescence, 30 min; hit rate 21% among 96,000;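 active = CYP2C19 inhibition above a set limit at 5 µM in the primary screen, cut at about 50% in these data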;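 note: plate controls were negative control wells for no effect and 2.5 mM tranylcypromine positive control for full effect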
CYP2C19 act – human CYP2C19 activators, primary screen, biochemical, luminescence; Cytochrome P450 2C19 (Homo sapiens), P33261; recombinant CYP2C19, luciferin-H EGE luminescence; active compounds read high; 0 = fully inhibited enzyme, 1 = untreated enzyme; activation factor at 5 µM; 96,000 tested, under 10 active;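 active = activation factor of at least 2 at 5 µM in the primary screen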;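 note: 0 = wells with 2.5 mM tranylcypromine and 1 = vehicle-only wells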
HIV Rev-RRE inh – HIV-1 Rev-RRE binding inhibitors, primary screen, biochemical, FRET, protein-RNA interaction; P05866; Rev peptide-RRE RNA binding; inhibition, % at 8 µM; hit rate 0.79% among 97,000;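 active = inhibition above the screen-wide mean plus 3 SD, cut at about 35% in these data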;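 note: 0% = median DMSO wells and 100% = median Neomycin B control wells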
Target sequence (P05866 whole entry, looked up): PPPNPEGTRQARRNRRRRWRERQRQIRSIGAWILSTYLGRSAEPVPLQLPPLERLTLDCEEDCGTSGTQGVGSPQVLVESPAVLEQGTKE
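System: Cy5-labelled duplex RRE RNA binding fluorescein-labelled HIV Rev peptide; Signal: fluorescein-to-Cy5 FRET, 480 nm excitation; Also added: labelled Rev peptide; Compound: one concentration, 8 µM nominal; Buffer or medium: HEPES pH 7.5 salt buffer with EDTA; Read-out: % inhibition of FRET ratio versus controls; Schedule: 5 min preincubation and 15 min binding, 25 °C.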
CYP2C9 inh – blockers of cytochrome P450 2C9 activity – biochemical, luminescence, ADME assay, primary screen | P11712 | CYP2C9 Supersomes, luciferin-H conversion | inhibition, % at 5 µM | hit rate 20% among 96,000 | AID 777, 2007;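 active = blocking of liver enzyme CYP2C9 beyond about 50% at 5 µM, limit read from the data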
Active calls of the source: *.

Results for CCc1ccc(NS(=O)(=O)c2cccs2)cc1 ?
Cav32 inh: -2.6; CYP2C9 act: 0.3; CYP2C19 inhib: 56*; CYP2C19 act: 0.4; HIV Rev-RRE inh: 2; CYP2C9 inh: 67*

Results for CC[C@@H]1[C@H]2CCCC(=O)N3CC[C@@H](C[C@H]1O)[C@@H]23 ?
Cav32 inh: 0.15

How did CCOC(=O)C1CN(S(=O)(=O)c2ccc(C)cc2)CCN1S(=O)(=O)c1ccc(C)cc1 (stereo not given) do in these assays?
Cav32 inh: 0.19; CYP2C9 act: 0.2; CYP2C19 inhib: 96*; CYP2C19 act: 0; HIV Rev-RRE inh: 16; CYP2C9 inh: 78*

Results for CCN1CCN(C(=O)Cn2c(=O)sc3ccccc32)CC1 ?
Cav32 inh: 0.91; CYP2C9 act: 0.9; CYP2C19 inhib: 12; CYP2C19 act: 0.9; CYP2C9 inh: 10

What do the screens show for `COc1ccc(-c2cc3ccccc3n2CC(O)Cn2nc(C)cc2C)cc1` (stereo not given)?
Cav32 inh: -6.4*; CYP2C9 act: 0; CYP2C19 inhib: 99*; CYP2C19 act: 0; CYP2C9 inh: 100*

What do the screens show for `O=c1oc2ccccc2cc1-c1cn2cccnc2n1`?
Cav32 inh: -0.56; CYP2C9 act: 0.8; CYP2C19 inhib: 57*; CYP2C19 act: 0.4; HIV Rev-RRE inh: 7; CYP2C9 inh: 25

Results for CC(=O)NCCNC(=O)CCNC(=O)c1ccc(Cl)cc1 ?
Cav32 inh: 0.052; CYP2C9 act: 0.9; CYP2C19 inhib: 8; CYP2C19 act: 0.9; HIV Rev-RRE inh: 4; CYP2C9 inh: 6

Results for CCOC(=O)c1c(NC(=O)CSc2nnc(CNc3ccc(F)cc3)o2)sc(C(C)=O)c1C ?
Cav32 inh: -2.4; CYP2C9 act: 0.1; CYP2C19 inhib: 89*; CYP2C19 act: 0.1; HIV Rev-RRE inh: 14; CYP2C9 inh: 94*

Results for CCC1=C(OC(=O)N(CC)CC)N2C(=O)OC(=NCC(=O)OC)[C@]2(C)[C@H]2C1=CC[C@H]1C(=O)NC(=O)[C@H]12 ?
Cav32 inh: 0.02

What do the screens show for `O=S(=O)(Nc1ccc(-c2csc(-c3ccccc3)n2)cc1)c1ccc(F)cc1`?
Cav32 inh: -0.019; CYP2C9 act: 0; CYP2C19 inhib: 8; CYP2C19 act: 0.9; HIV Rev-RRE inh: 9; CYP2C9 inh: 97*

Results for CCn1c(SCc2ccc(C(=O)Nc3nccs3)cc2)nnc1-c1ccc(N)cc1 ?
Cav32 inh: -1.3; CYP2C9 act: 0.3; CYP2C19 inhib: 29; CYP2C19 act: 0.7; HIV Rev-RRE inh: 9; CYP2C9 inh: 68*

Results for COc1ccc(C2N=C(c3ccccc3)NC(c3ccccc3)=N2)cc1 ?
Cav32 inh: -1.3; HIV Rev-RRE inh: 8

How did COc1ccc(N2C(=O)CCC(C(=O)Nc3cccc(C)n3)C2c2ccc(OC)c(OC)c2)cc1 (stereo not given) do in these assays?
Cav32 inh: -1.1; CYP2C9 act: 1; CYP2C19 inhib: 14; CYP2C19 act: 0.9; CYP2C9 inh: -3

What do the screens show for `CCOC(=O)N1CCN(C(=O)Cn2nc(C)c3sc4ccccc4c3c2=O)CC1`?
Cav32 inh: 0.16; CYP2C9 act: 1.3; CYP2C19 inhib: -6; CYP2C19 act: 1.1; HIV Rev-RRE inh: -2; CYP2C9 inh: -30

Results for Cc1cccc2cc3c(NC(=O)C(C)C)nn(C)c3nc12 ?
Cav32 inh: -0.26; CYP2C9 act: 1; CYP2C19 inhib: 8; CYP2C19 act: 0.9; HIV Rev-RRE inh: 6; CYP2C9 inh: 2

Results for CCCc1cc(=O)n2[nH]c(-c3ccc(OC)cc3)nc2n1 ?
Cav32 inh: -0.36; CYP2C9 act: 0.8; CYP2C19 inhib: 5; CYP2C19 act: 0.9; HIV Rev-RRE inh: 8; CYP2C9 inh: 15

Results for Clc1ccccc1CSc1snnc1-c1ccccc1 ?
Cav32 inh: 0.6; CYP2C9 act: 1.6; CYP2C19 inhib: -2; CYP2C19 act: 1; HIV Rev-RRE inh: 20; CYP2C9 inh: -57

What do the screens show for `CC(=O)Nc1ccc(NS(=O)(=O)c2cccc3ccccc23)cc1`?
Cav32 inh: -1.6; CYP2C9 act: 0.7; CYP2C19 inhib: 89*; CYP2C19 act: 0.1; HIV Rev-RRE inh: 9; CYP2C9 inh: 29

What do the screens show for `O=C(/C=C/c1ccccc1Cl)NCc1ccco1`?
Cav32 inh: -1.3; CYP2C9 act: 2.3*; CYP2C19 inhib: 3; CYP2C19 act: 1; HIV Rev-RRE inh: 2; CYP2C9 inh: -132

Results for Cc1ccc(-n2nc3c(N4CCN(c5ccccc5)CC4)nnc(C)c3c2C)cc1 ?
HIV Rev-RRE inh: 13

What do the screens show for `COc1cccc(Nc2nc(NCC3CCCO3)c3ccccc3n2)c1` (stereo not given)?
Cav32 inh: -5.7*; CYP2C9 act: 0.7; CYP2C19 inhib: 14; CYP2C19 act: 0.9; HIV Rev-RRE inh: -1; CYP2C9 inh: 29

What do the screens show for `Cc1cc(C)c(C(=O)CSc2n[nH]c(=O)n2C2CC2)cc1C`?
Cav32 inh: -0.77; CYP2C9 act: 0.2; CYP2C19 inhib: 52*; CYP2C19 act: 0.5; HIV Rev-RRE inh: 3; CYP2C9 inh: 77*

What do the screens show for `Cn1cc(CN2CCc3ccccc3C2)c2ccccc21`?
Cav32 inh: -0.43; CYP2C9 act: 1.4; CYP2C19 inhib: 96*; CYP2C19 act: 0; HIV Rev-RRE inh: 1; CYP2C9 inh: -40

Results for O=C1OCCC1Sc1nc2ccccc2s1 (stereo not given) ?
Cav32 inh: 0.17; CYP2C9 act: 1.9; CYP2C19 inhib: 62*; CYP2C19 act: 0.4; HIV Rev-RRE inh: 8; CYP2C9 inh: -88

What do the screens show for `COc1ccc(CCN(Cc2cc3cc(C)cc(C)c3nc2Cl)C(=O)C2CC2)cc1`?
CYP2C9 act: 0.6; CYP2C19 inhib: 37; CYP2C19 act: 0.6; HIV Rev-RRE inh: 3; CYP2C9 inh: 39

What do the screens show for `Cc1c(C(=O)N2CCCCC2)sc(NC(=O)C(C)C)c1C#N`?
Cav32 inh: 2.4; CYP2C9 act: 0.3; CYP2C19 inhib: 62*; CYP2C19 act: 0.4; HIV Rev-RRE inh: 6; CYP2C9 inh: 68*

How did CCNc1ccc2c(Cl)cc(=O)oc2c1 do in these assays?
CYP2C9 act: 1; CYP2C19 inhib: -5; CYP2C19 act: 1; HIV Rev-RRE inh: 5; CYP2C9 inh: 0

How did O=C(Nc1cccc(C(F)(F)F)c1)c1cc(-c2cccs2)on1 do in these assays?
Cav32 inh: -1.8; CYP2C9 act: 2.5*; CYP2C19 inhib: -6; CYP2C19 act: 1.1; HIV Rev-RRE inh: 5; CYP2C9 inh: -147

How did CC(Oc1ccc(Cl)cc1Cl)C(=O)NC1=NN(c2ccccc2)C(=O)C1 (stereo not given) do in these assays?
Cav32 inh: -0.66; CYP2C9 act: 0.5; CYP2C19 inhib: 32; CYP2C19 act: 0.7; HIV Rev-RRE inh: -5; CYP2C9 inh: 53*
